ChEMBL document CHEMBL1157793, “Synthesis and antitumor activity of 1,5-disubstituted 1,2,4-triazoles as cis-restricted combretastatin analogues” (J Med Chem, 2010)

Experiments:
HeLa = assay: Antiproliferative activity against human HeLa cells after 72 hrs by MTT assay; type: functional, cell-based
A549 = assay: Antiproliferative activity against human A549 cells after 72 hrs by MTT assay; type: functional, cell-based; settings: A549, 72 h
HL-60 = assay: Antiproliferative activity against human HL60 cells after 72 hrs by MTT assay; type: functional, cell-based; settings: HL-60, 72 h
Jurkat = assay: Antiproliferative activity against human Jurkat cells after 72 hrs by MTT assay; type: functional, cell-based
Outline: (§1)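 Cells seeded at 8×10^3 per well (Jurkat, HL-60, K562 in RPMI-1640; MCF7, A549, HeLa in DMEM; all with 10% FBS, penicillin/streptomycin), incubated 18 h at 37 °C, 5% CO2, then exposed to compound at varying concentrations in complete medium for 72 h.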

K562 = assay: Antiproliferative activity against human K562 cells after 72 hrs by MTT assay; type: functional, cell-based; settings: K562, 72 h; outline: as §1
MCF7 = assay: Antiproliferative activity against human MCF7 cells after 72 hrs by MTT assay; type: functional, cell-based; settings: MCF7, 72 h
Bos taurus = species on record: Bos taurus; assay: Displacement of [3H]colchicine from bovine tubulin at 1 uM
Outline: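 [3H]Colchicine binding inhibition measured with reaction mixtures of 1 µM tubulin, 5 µM [3H]colchicine and 1 µM test compound.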

[1] = Inhibition of bovine brain tubulin polymerization after 20 mins by turbidimetry; design: species or system Bos taurus
Outline: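 Bovine brain tubulin (10 µM) preincubated with varying compound concentrations in glutamate buffer at 30 °C, chilled to 0 °C, 0.4 mM GTP added, then warmed to 30 °C in spectrophotometer; assembly followed by turbidity at 350 nm.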

IC50 (HeLa) [µM]	IC50 (A549) [µM]	IC50 (HL-60) [µM]	IC50 (Jurkat) [µM]	IC50 (K562) [µM]	IC50 (MCF7) [µM]	Activity (Bos taurus) [%]	IC50 [1] [µM]	SMILES
> 10	> 10	> 10	> 10	> 10	> 10			COc1cc(-c2ncnn2-c2ccc(Cl)cc2)cc(OC)c1OC
> 10	> 10	> 10	> 10	> 10	> 10			COc1cc(-c2ncnn2-c2cccc(N)c2)cc(OC)c1OC
> 10	> 10	> 10	> 10	> 10	> 10			COc1cc(-c2ncnn2-c2ccc(F)cc2)cc(OC)c1OC
0.6	> 10	0.7	0.65	0.8	0.61	37	5.1	COc1cc(-n2ncnc2-c2ccc(OC(C)C)cc2)cc(OC)c1OC
> 10	> 10	> 10	> 10	> 10	> 10			COc1cc(-n2ncnc2-c2ccccc2)cc(OC)c1OC
> 10	> 10	> 10	> 10	> 10	> 10			COc1cc(-c2ncnn2-c2cccc(F)c2)cc(OC)c1OC
0.15	0.8	0.5	0.05	0.34	0.39	38	3.6	COc1cc(-n2ncnc2-c2ccc(SC)cc2)cc(OC)c1OC
> 10	> 10	> 10	> 10	> 10	> 10			COc1ccccc1-c1ncnn1-c1cc(OC)c(OC)c(OC)c1
> 10	> 10	> 10	> 10	> 10	> 10			COc1cc(-n2ncnc2-c2ccc(Cl)c(Cl)c2)cc(OC)c1OC
> 10	> 10	> 10	> 10	> 10	> 10			COc1cc(-c2ncnn2-c2ccc(Cl)cc2Cl)cc(OC)c1OC
0.28	0.52	0.12	0.05	0.95	0.36	55	2.3	COc1ccc(-c2ncnn2-c2cc(OC)c(OC)c(OC)c2)cc1
0.25	1.1	0.09	0.3	> 10	0.54	33	3.9	COc1cc(-n2ncnc2-c2ccc(C)cc2)cc(OC)c1OC
> 10	> 10	> 10	> 10	> 10	> 10			COc1cc(-c2ncnn2-c2ccc(N)cc2)cc(OC)c1OC
> 10	> 10	> 10	> 10	> 10	> 10			COc1cc(-n2ncnc2-c2ccc(OC(F)(F)F)cc2)cc(OC)c1OC
> 10	> 10	> 10	> 10	> 10	> 10			CCOc1cccc(-c2ncnn2-c2cc(OC)c(OC)c(OC)c2)c1
> 10	> 10	> 10	> 10	> 10	> 10			COc1cc(-c2ncnn2-c2cccc([N+](=O)[O-])c2)cc(OC)c1OC
> 10	> 10	> 10	> 10	> 10	> 10			COc1cc(-n2ncnc2-c2cccc(Cl)c2)cc(OC)c1OC
> 10	> 10	> 10	> 10	> 10	> 10			COc1cc(-c2ncnn2-c2ccc(Cl)c(Cl)c2)cc(OC)c1OC
> 10	> 10	> 10	> 10	> 10	> 10			COc1cc(-n2ncnc2-c2cccc(F)c2)cc(OC)c1OC
> 10	> 10	> 10	> 10	> 10	> 10			COc1cc(-c2ncnn2-c2ccc([N+](=O)[O-])cc2)cc(OC)c1OC
> 10	> 10	> 10	> 10	> 10	> 10			CCOc1ccccc1-c1ncnn1-c1cc(OC)c(OC)c(OC)c1
> 10	> 10	> 10	> 10	> 10	> 10			COc1cccc(-c2ncnn2-c2cc(OC)c(OC)c(OC)c2)c1
> 10	> 10	> 10	> 10	> 10	> 10			COc1cc(-n2ncnc2-c2ccc(Cl)cc2)cc(OC)c1OC
> 10	> 10	> 10	> 10	> 10	> 10			COc1cc(-n2ncnc2-c2ccc(F)cc2)cc(OC)c1OC
> 10	> 10	6.2	0.093	3.6	7.4		16	COc1ccc(-n2ncnc2-c2cc(OC)c(OC)c(OC)c2)cc1
> 10	> 10	> 10	> 10	> 10	> 10			COc1cc(-n2ncnc2-c2cccc([N+](=O)[O-])c2)cc(OC)c1OC
> 10	> 10	> 10	> 10	> 10	> 10			COc1cc(-c2ncnn2-c2ccccc2)cc(OC)c1OC

SMILES	IC50 (HeLa) [µM]	IC50 (A549) [µM]	IC50 (HL-60) [µM]	IC50 (Jurkat) [µM]	IC50 (K562) [µM]	IC50 (MCF7) [µM]	Activity (Bos taurus) [%]	IC50 [1] [µM]
COc1ccc(/C=C\c2cc(OC)c(OC)c(OC)c2)cc1O [COMBRETASTATIN A4]				0.005	0.005		87	
